Reference: ChEMBL document CHEMBL1123658, “1-(2-pyridinyl)piperazine derivatives with antianaphylactic, antibronchospastic, and mast cell stabilizing activities” (J Med Chem, 1987)

Tests used:
Cavia porcellus = assay: Antibronchospatic activity determined by histamine stimulated bronchospasm inhibition in guinea pigs after(i.v.) administration; type: functional, Bronchiole
In short: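 Guinea pigs, Konzett–Rössler preparation. Bronchospasm was induced with histamine. Compound was given iv (1 mL/kg) 1 min before the agonist, dissolved in saline or saline with slight excess HCl or CH3SO3H (pH 3.5–4). Three doses were tested in duplicate, chosen to give 20–90% inhibition. ID75 was read graphically from log dose–response curves.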

Rattus norvegicus [1] = assay: Rat PCA Test(50% inhibition of spot areas)in the female albino rats after (ip) administration in 10% aqueous acacia gum; type: functional; settings: read-out: ID50 (the source's name)
In short: (§1)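 Female albino rats (200–250 g) received intradermal ventral injections of rat anti-egg-albumin antiserum; donors were raised with egg albumin im plus H. pertussis ip, and serum was taken at 12 days. 24 h later, compound was given ip in 10% acacia gum (10 mL/kg), 10 rats/group. Challenge 30 min later was iv 0.3% egg albumin plus 1% Evans blue. Blued areas were measured 30 min after challenge.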

[2] = In vivo toxic effect was determined in mouse after intraperitoneal administration with 10% aqueous acacia gum; value ranges from 5.14-9.14; type: toxicity, organism-based; settings: ip
In short: (§2)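 Female albino mice (20-30 g), 10 animals per dose, dosed intraperitoneally with compound in solution or suspension; compounds tested as salts unless noted. Mortality was recorded over 7 days.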

Rattus norvegicus [3] = assay: Inhibition of mast cell degranulation was assessed in female albino rats at a dose of 2 umol/kg iv; type: functional
Rattus norvegicus [4] = assay: Rat PCA Test(50% inhibition of spot areas)in the female albino rats after oral administration in 10% aqueous acacia gum; value ranges from 1.7-2.4; type: functional; settings: read-out: ID50 (the source's name)
In short: (§3)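 Female rats (200-250 g) were passively sensitized by ventral intradermal anti-egg-albumin antiserum. This was raised in rats by intramuscular 1% egg albumin plus ip H. pertussis vaccine, with serum taken at 12 days. After 24 h, groups of 10 were dosed orally with compound or vehicle (10 mL/kg). At 60 min, iv challenge used 0.3% egg albumin with 1% Evans blue. Blued areas were measured after 30 min.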

[5] = In vivo toxic effect was determined in mouse after intraperitoneal administration with 10% aqueous acacia gum; value ranges from 0.29-0.42; type: toxicity, organism-based; settings: ip; in short: as §2
[6] = In vivo toxic effect was determined in mouse after oral administration with 10% aqueous acacia gum; value ranges from 0.50-0.68; type: toxicity, organism-based
[7] = In vivo toxic effect was determined in mouse after intraperitoneal administration with 10% aqueous acacia gum; value ranges from 0.40-1.72; type: toxicity, organism-based; settings: ip; in short: as §2
[8] = In vivo toxic effect was determined in mouse after oral administration with 10% aqueous acacia gum; value ranges from 0.67-1.21; type: toxicity, organism-based
In short: (§4)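 Female albino mice, 20-30 g. Compound given orally as solution or suspension in 10% aqueous acacia gum, 10 animals per dose. Deaths recorded over 7 days.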

[9] = In vivo toxic effect was determined in mouse after intraperitoneal administration with 10% aqueous acacia gum; value ranges from 1.41-3.07; type: toxicity, organism-based; settings: ip; in short: as §2
[10] = In vivo toxic effect was determined in mouse after oral administration with 10% aqueous acacia gum; value ranges from 3.02-4.51; type: toxicity, organism-based; in short: as §4
Rattus norvegicus [11] = assay: Rat PCA Test(50% inhibition of spot areas)in the female albino rats after (ip) administration in 10% aqueous acacia gum; value ranges from 114-198; type: functional; settings: read-out: ID50 (the source's name); in short: as §1
[12] = In vivo toxic effect was determined in mouse after intraperitoneal administration with 10% aqueous acacia gum; value ranges from 0.85-1.18; type: toxicity, organism-based; settings: ip; in short: as §2
[13] = In vivo toxic effect was determined in mouse after oral administration with 10% aqueous acacia gum; value ranges from 0.68-1.24; type: toxicity, organism-based; in short: as §4
Rattus norvegicus [14] = assay: Rat PCA Test(50% inhibition of spot areas)in the female albino rats after ip administration in 10% aqueous acacia gum; type: functional; settings: read-out: ID50 (the source's name)
In short: (§5)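 Antiserum came from female rats given 1% egg albumin in 0.9% NaCl intramuscularly plus Haemophilus pertussis vaccine (2 × 10^10 organisms) intraperitoneally, and was collected 12 days later. Recipient rats (200-250 g) got it intradermally at a ventral site. After 24 h, groups of 10 received vehicle or compound ip. At 30 min they were challenged iv with 0.3% egg albumin plus 1% Evans blue. Blued skin areas were measured 30 min later.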

[15] = In vivo toxic effect was determined in mouse after intraperitoneal administration with 10% aqueous acacia gum; value ranges from 0.63-1.05; type: toxicity, organism-based; settings: ip; in short: as §2
[16] = In vivo toxic effect was determined in mouse after intraperitoneal administration with 10% aqueous acacia gum; value ranges from 0.72-1.13; type: toxicity, organism-based; settings: ip; in short: as §2
Rattus norvegicus [17] = assay: Rat PCA Test(50% inhibition of spot areas)in the female albino rats after (ip) administration in 10% aqueous acacia gum;Value ranges from (81-186); type: functional; settings: read-out: ID50 (the source's name); in short: as §5
Rattus norvegicus [18] = assay: Rat PCA Test(50% inhibition of spot areas)in the female albino rats after (ip) administration in 10% aqueous acacia gum; value ranges from 20-94; type: functional; settings: read-out: ID50 (the source's name); in short: as §1
Rattus norvegicus [19] = assay: Rat PCA Test(50% inhibition of spot areas)in the female albino rats after oral administration in 10% aqueous acacia gum; type: functional; settings: read-out: ID50 (the source's name); in short: as §3
[20] = In vivo toxicity in mouse after oral administration with 10% aqueous acacia gum; type: organism-based; in short: as §4
Mus musculus = assay: In vivo toxic effect was determined in mouse after intraperitoneal administration with 10% aqueous acacia gum; NA means poorly absorbed; type: toxicity, organism-based; settings: ip; in short: as §2
Rattus norvegicus [21] = assay: Rat PCA Test(50% inhibition of spot areas)in the female albino rats after (ip) administration in 10% aqueous acacia gum; value ranges from 22-195; type: functional; settings: read-out: ID50 (the source's name); in short: as §1
[22] = In vivo toxic effect was determined in mouse after intraperitoneal administration with 10% aqueous acacia gum; value ranges from 0.72-1.40; type: toxicity, organism-based; settings: ip; in short: as §2
[23] = In vivo toxic effect was determined in mouse after oral administration with 10% aqueous acacia gum; value ranges from 1.35-1.88; type: toxicity, organism-based; in short: as §4

Compound: CCOC(=O)CC(C)N1CCN(c2ccccn2)CC1.Cl.Cl (centres undefined)
- ID75 (Cavia porcellus): 4.14 µM/kg
- ED50 (Rattus norvegicus [1]): > 857 µmol/kg
- LD50 [2]: 6850 µmol/kg

Compound: CN1CCC(=C2c3ccccc3CC(=O)c3sccc32)CC1 [KETOTIFEN]
- inhibition in vivo at 2 µmol/kg (Rattus norvegicus [3]): 22%
- ID75 (Cavia porcellus): 0.0015 µM/kg
- ED50 (Rattus norvegicus [4]): 2 µmol/kg
- LD50 [5]: 350 µmol/kg
- LD50 [6]: 580 µmol/kg

Compound: Cl.Cl.O=C(CCN1CCN(c2ccccn2)CC1)Nc1ccc([N+](=O)[O-])cc1
- ID75 (Cavia porcellus): 0.94 µM/kg
- LD50 [7]: 470 µmol/kg
- LD50 [8]: 810 µmol/kg

Compound: Cl.Cl.O=C(CCN1CCN(c2ccccn2)CC1)Nc1ccccc1[N+](=O)[O-]
- ID75 (Cavia porcellus): 0.58 µM/kg
- ED50 (Rattus norvegicus [1]): > 230 µmol/kg
- LD50 [9]: 2080 µmol/kg
- LD50 [10]: 3700 µmol/kg

Compound: Cl.Nc1cccc(NC(=O)CCN2CCN(c3ccccn3)CC2)c1
- ID75 (Cavia porcellus): 0.61 µM/kg
- ED50 (Rattus norvegicus [11]): 148 µmol/kg
- LD50 [12]: 900 µmol/kg
- LD50 [13]: 850 µmol/kg

Compound: Cc1c(C)c(C(=O)NCCN2CCN(c3ccccn3)CC2)c(C)c(C)c1N
- ID75 (Cavia porcellus): 8.39 µM/kg
- ED50 (Rattus norvegicus [14]): > 236 µmol/kg
- LD50 [15]: 710 µmol/kg

Compound: Cc1cccc(C)c1NC(=O)CN1CCN(c2ccccn2)CC1
- ID75 (Cavia porcellus): >24 µM/kg
- LD50 [16]: 900 µmol/kg
- ED50 (Rattus norvegicus [17]): 123 µmol/kg

Compound: Br.CC(=O)c1ccc(NC(=O)CCN2CCN(c3ccc(Br)cn3)CC2)cc1
- ED50 (Rattus norvegicus [18]): 43 µmol/kg
- ED50 (Rattus norvegicus [19]): > 230 µmol/kg
- LD50 [20]: > 7000 µmol/kg
- LD50 (Mus musculus): Not Active

Compound: Cc1ccccc1NC(=O)CCN1CCN(c2ccccn2)CC1
- ID75 (Cavia porcellus): 0.47 µM/kg
- ED50 (Rattus norvegicus [21]): 65 µmol/kg
- ED50 (Rattus norvegicus [19]): > 96 µmol/kg
- LD50 [22]: 1010 µmol/kg
- LD50 [23]: 1580 µmol/kg
